# Screening data from PubChem.
# The sample as a whole holds a higher share of hits than the screen did.
# XBP1 UPR activ = activators of adaptive XBP1 UPR arm, primary screen, cell-based, CHO-XBP1 luciferase reporter, luminescence, uHTS; IRE1-XBP1 UPR activation; percent of tunicamycin response, DMSO as zero; activation, % at 20 µM; 0.33% of 330,000 active; AID 463104, 2010;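 active = versus positive control, 20 µM dose yields 30% or more activation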
#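 Material: CHO cell line with stable XBP1 luciferase reporter; buffer or medium: F12 medium containing 10% fetal bovine serum; compound: single point, 20 µM final compound, 1% DMSO; incubation: 6 h treatment, 37 °C; measured by: glow luminescence from Steady-Glo reagent; evaluation: activation, % of tunicamycin; control set: tunicamycin high, DMSO low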
# CHOP UPR activ = activators of apoptotic CHOP UPR arm, primary screen, cell-based, CHO-CHOP luciferase reporter, luminescence, uHTS; UPR activation; percent of tunicamycin response over DMSO baseline; activation, % at 10 µM; 0.34% of 330,000 active; AID 449763, 2010;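 active = at 10 µM dose, activation of 40% or more, normalized to positive control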
#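 Material: CHO-CHOP cells, stable luciferase reporter of PERK-eIF2a-CHOP signalling; quantity: 500 reporter cells seeded per well; buffer or medium: F12 medium containing 10% fetal bovine serum; compound: one dose, 10 µM in 0.5% DMSO; incubation: 6 h compound treatment, 37 °C; measured by: Steady-Glo luciferase luminescence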
# A1 inh = caspase 3/7 activation in MEF A1-2A-BIM cells, primary screen, A1 inhibitor project, cell-based, luminescence, HTS. 0.066% of 330,000 active. caspase activation, % (concentration not given with the values). Caspase-Glo 3/7 luminescence, 3 h; percent of clofoctol response, vehicle zero;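 active = over half of replicate activation scores above 10%, or exactly half above 10 with the replicate mean above 10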
# CHOP inhibitor = inhibitors of CHOP promoter induction, primary screen, cell-based, unfolded protein response, luciferase reporter. AID 2732, 2010. 3.8% of 220,000 active. inhibition, % at 10 µM. CHO-K1 CHOP-promoter luciferase, tunicamycin-induced, 15-18 h;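 active = compounds that reduced the stress-induced luciferase reporter signal by more than about 70% of percent inhibition, limit read from the data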
# Numbers stand for hits; . = inactive; / = no result given.
SMILES,XBP1 UPR activ,CHOP UPR activ,A1 inh,CHOP inhibitor
Cc1cc(NC(=O)Cn2nnc3sc4c(c3c2=O)CCC(C(C)(C)C)C4)no1 (stereo not drawn),.,.,.,81
Cn1c(CC(=O)NNC(=O)c2ccc(F)cc2Cl)nc2ccccc21,.,.,.,/
CSc1nnc(CSCc2ccc(Cl)cc2Cl)n1-c1ccccc1,.,.,.,79
CC(NCc1cccc(OCc2ccccc2)c1)C(O)c1ccccc1 (stereo not drawn),.,.,.,.
O=C(NC(NC(=S)Nc1ccccc1Cl)C(Cl)(Cl)Cl)c1cccc(Cl)c1 (stereo not drawn),.,.,.,87.1
O=C(Oc1ccccc1C(=O)Nc1ccccc1)c1ccc(Br)c([N+](=O)[O-])c1,.,.,.,84
OC(CN1CCN(c2ccccc2)CC1)Cn1c2ccccc2c2ccccc21 (stereo not drawn),.,.,.,80
COc1ccc(S(=O)(=O)N2CCc3ccccc32)cc1C(=O)N(CC(C)C)C1CCS(=O)(=O)C1 (stereo not drawn),.,.,.,/
O=C(OCC(=O)N1CCCCCC1)c1ccc(F)cc1F,.,.,/,/
O=Nc1c(O)n(Cc2cccc(Cl)c2)c2ccccc12,.,.,.,73
C/C(=N\NC(=O)c1ccc(-n2cnnn2)cc1)c1ccc(Cl)cc1,.,.,.,/
CN1/C(=C\C(=O)COC(=O)c2ccc(O)cc2)C(C)(C)c2ccccc21,.,.,.,.
COc1ccc(-n2c(Cc3cccn3C)nnc2SCC(=O)Nc2ccccc2)cc1,.,.,.,.
Cc1cc(C)c(C)c(OCCCOc2cccc3cccnc23)c1,.,.,.,81
CCCCN1/C(=C/c2ccc3ccccc3[n+]2CC)Sc2ccccc21,.,.,/,84
COn1c(SC2CCCCC2)nc2ccccc2c1=O,.,.,.,83
CCCCNCC1C(Oc2ccc(Cl)cc2)C(=O)N1c1ccccc1C (stereo not drawn),.,.,.,77
COC(=O)c1cc2occc2n1Cc1ccc(Cl)cc1,.,.,.,87
CN(C)c1cccc(C(=O)OCc2cc(=O)oc3cc(O)ccc23)c1,.,.,.,90
CC(C)c1ccc(NC(=O)c2cccc(Br)c2)cc1,.,.,.,84
O=C1N/C(=C\c2ccc(N3CCOCC3)c(F)c2)C(=O)N1Cc1ccccc1,.,.,.,85
CN(c1ccccc1)S(=O)(=O)c1ccc(NC(=O)c2nc(S(C)(=O)=O)ncc2Cl)cc1,.,.,.,/
CC(=O)C1=C(O)C(=O)N(c2cc(C(C)(C)C)on2)C1c1ccc(C(C)C)cc1 (stereo not drawn),.,.,.,72
C=CCCc1ccc(C#N)c(SCc2c(C(=O)OCC)c3cc(OC(C)=O)c(Br)cc3n2C)n1,.,.,.,72
CCN(CCCNC(=O)CN1C(=O)COc2ccc(S(=O)(=O)N3CCC(C)CC3)cc21)Cc1ccccc1,.,.,.,/
SMILES,XBP1 UPR activ,CHOP UPR activ,A1 inh,CHOP inhibitor
N#C/C(=C\c1cccc(Cl)c1)C(=O)c1ccccc1,.,.,.,.
N#CC(C#N)=C(Nc1ccc(F)cc1)SCc1cccc(F)c1,.,.,.,85
CCSc1nnc(NC(=O)NC(CC)(C(F)(F)F)C(F)(F)F)s1,.,.,.,90.2
Cc1nn(C)c2nc(-c3cccs3)cc(C(F)(F)F)c12,.,.,.,.
Cc1cc(NC(=O)/C(C#N)=C/c2ccc(-c3cccc(C(F)(F)F)c3)o2)n(-c2ccccc2)n1,.,.,.,85
Cc1cc(Cl)ccc1OCC(=O)n1cc(C(=O)c2cc(Cl)ccc2O)cn1,.,.,.,77
CC1=C(OC(=O)c2ccccc2)C(C)(C)C(c2ccccc2)OC1=O (stereo not drawn),.,.,.,81.2
CC(Oc1ccc(Cl)cc1)C(=O)Nc1ccccc1N1CCOCC1 (stereo not drawn),.,.,.,/
COc1ccccc1CC(=O)N1CCC(CCC(=O)NC2CC2)CC1,.,.,.,/
CN(C)C(=O)c1cc(C(=O)Cc2ccccc2)c[nH]1,.,.,.,/
